Reference: BindingDB's records for doi:10.1016/j.bmc.2019.03.050 (University of Illinois At Chicago, 2019)

Legend:
[1] = molecular target: T1, Replicase polyprotein 1ab (Middle East respiratory syndrome-related coronavirus (isolate United Kingdom/H123990006/2012), UniProt K9N7C7); experiment: Binding affinity to MERS-CoV papain-like protease by SPR analysis
Method in brief: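 SPR on Biacore T200. Enzyme at 50 µg/mL in 10 mM sodium acetate pH 5.5 amine-coupled to CM5 chip (~10,000 RU); blank flow cells as reference. Compounds 0-50 µM (2-fold series) in PBSP + 0.5 mM TCEP, 2% DMSO, 30 µL/min, 25°C; double-referenced. KD from steady-state responses fit to rectangular hyperbola; rate constants from global 1:1 Langmuir fit.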

[2] = molecular target: T1, Replicase polyprotein 1ab; experiment: Competitive-inhibition of MERS-CoV papain-like protease using varying levels of Z-Arg-Leu-Arg-Gly-Gly-AMC as substrate by Dixon-plot analysis
[3] = molecular target: T1, Replicase polyprotein 1ab; experiment: Inhibition of MERS-CoV papain-like protease using Z-Arg-Leu-Arg-Gly-Gly-AMC as substrate preincubated for 5 mins followed by substrate addition and measured for 10 mins by fluorescence assay

T1 sequence (K9N7C7 854-2740 limits assumed): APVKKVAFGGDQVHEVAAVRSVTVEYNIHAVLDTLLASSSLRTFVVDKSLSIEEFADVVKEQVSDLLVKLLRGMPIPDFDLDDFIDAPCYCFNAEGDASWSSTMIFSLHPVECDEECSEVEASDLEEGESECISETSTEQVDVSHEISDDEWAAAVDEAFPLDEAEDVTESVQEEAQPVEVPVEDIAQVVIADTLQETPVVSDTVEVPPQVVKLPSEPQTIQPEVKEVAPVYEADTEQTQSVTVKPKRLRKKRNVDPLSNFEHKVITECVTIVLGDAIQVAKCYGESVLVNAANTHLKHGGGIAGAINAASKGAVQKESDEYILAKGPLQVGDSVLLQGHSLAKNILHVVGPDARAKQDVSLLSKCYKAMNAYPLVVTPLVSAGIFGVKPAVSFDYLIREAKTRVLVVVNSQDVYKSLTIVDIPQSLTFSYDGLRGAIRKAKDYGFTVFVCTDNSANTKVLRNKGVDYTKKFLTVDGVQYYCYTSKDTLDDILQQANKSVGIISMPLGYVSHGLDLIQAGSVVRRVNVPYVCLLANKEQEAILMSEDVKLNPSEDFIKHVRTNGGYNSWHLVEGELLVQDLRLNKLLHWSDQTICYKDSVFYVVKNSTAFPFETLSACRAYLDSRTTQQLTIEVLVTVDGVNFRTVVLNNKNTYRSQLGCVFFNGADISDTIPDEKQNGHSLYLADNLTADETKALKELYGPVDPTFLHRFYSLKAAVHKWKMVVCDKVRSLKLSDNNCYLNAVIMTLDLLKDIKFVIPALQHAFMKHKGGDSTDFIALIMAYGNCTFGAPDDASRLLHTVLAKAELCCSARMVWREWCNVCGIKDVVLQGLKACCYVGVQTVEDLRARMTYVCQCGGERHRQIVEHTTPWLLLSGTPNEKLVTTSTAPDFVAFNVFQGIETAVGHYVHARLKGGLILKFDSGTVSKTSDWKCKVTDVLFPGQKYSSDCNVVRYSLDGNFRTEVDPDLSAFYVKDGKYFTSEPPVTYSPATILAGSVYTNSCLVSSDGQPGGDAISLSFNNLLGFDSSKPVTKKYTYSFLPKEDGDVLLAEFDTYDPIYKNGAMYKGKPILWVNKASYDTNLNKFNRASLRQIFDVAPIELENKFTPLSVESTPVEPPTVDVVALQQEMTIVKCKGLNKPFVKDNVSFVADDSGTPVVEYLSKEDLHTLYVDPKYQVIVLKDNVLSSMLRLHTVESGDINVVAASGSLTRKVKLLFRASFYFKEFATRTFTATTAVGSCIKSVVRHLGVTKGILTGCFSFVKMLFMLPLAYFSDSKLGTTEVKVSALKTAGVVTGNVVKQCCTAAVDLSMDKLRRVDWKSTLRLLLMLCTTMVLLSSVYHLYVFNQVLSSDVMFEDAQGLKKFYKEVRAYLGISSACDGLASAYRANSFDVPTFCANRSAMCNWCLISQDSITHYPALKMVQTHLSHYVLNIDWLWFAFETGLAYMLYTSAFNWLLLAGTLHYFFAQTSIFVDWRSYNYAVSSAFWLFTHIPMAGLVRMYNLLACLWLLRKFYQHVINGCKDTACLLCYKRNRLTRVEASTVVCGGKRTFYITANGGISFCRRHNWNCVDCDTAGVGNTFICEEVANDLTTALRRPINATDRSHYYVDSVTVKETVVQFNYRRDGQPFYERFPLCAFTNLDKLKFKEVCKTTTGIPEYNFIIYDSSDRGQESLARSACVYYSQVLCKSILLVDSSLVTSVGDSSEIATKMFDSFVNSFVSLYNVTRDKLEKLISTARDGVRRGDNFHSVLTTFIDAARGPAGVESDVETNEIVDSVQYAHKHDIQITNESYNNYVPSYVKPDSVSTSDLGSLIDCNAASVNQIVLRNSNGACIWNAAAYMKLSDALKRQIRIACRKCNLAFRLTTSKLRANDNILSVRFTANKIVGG

With O=C(NC1=CC=CC2C(=O)C=C(c3nn[nH]n3)OC12)c1ccc(OCCCCc2ccccc2)cc1 (stereo not drawn) [ONO-1078] the Kd [1] was 14.1 µM, the Ki [2] was 127 µM and the IC50 [3] was 25 µM.
